How the values were obtained:
tunicate LXR = conditions: ref Reschly et al. 2008; cited from earlier work
L. japonicum LXR = target: T1, L. japonicum LXR (Lethenteron camtschaticum, UniProt A0A1S6EKM6); assay: GAL4-LBD chimeric receptor luciferase transactivation assay in COS-1 cells; assay type: cell-based
T1 sequence (A0A1S6EKM6 89-387): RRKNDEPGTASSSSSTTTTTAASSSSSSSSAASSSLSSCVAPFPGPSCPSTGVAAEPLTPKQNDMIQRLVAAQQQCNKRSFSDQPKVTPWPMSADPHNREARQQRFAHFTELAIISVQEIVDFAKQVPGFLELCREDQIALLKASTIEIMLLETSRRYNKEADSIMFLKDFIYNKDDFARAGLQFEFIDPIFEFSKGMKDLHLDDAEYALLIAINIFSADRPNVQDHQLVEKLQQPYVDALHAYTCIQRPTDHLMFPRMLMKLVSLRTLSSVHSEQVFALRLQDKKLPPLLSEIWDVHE
Summary of the method: (§1)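 The receptor's ligand-binding domain plus hinge was fused to the GAL4 DBD in pBIND. COS-1 cells were seeded 24 h before lipofection with 500 ng receptor plasmid and 1,000 ng GAL4UAS-luc2P reporter. After 5 h, medium became phenol red-free DMEM/10% charcoal-stripped FBS with compound in DMSO (oxysterols 10^1–10^5.5 nM). Dual-luciferase was read 24 h post-transfection, in triplicate over three experiments, as mean ± SE. EC50 came from sigmoidal dose–response curves. Normalized fold activation was compared by one-way ANOVA/Holm–Sidak.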

LXRβ = conditions: human and mouse LXRs; ref Reschly et al. 2008; cited from earlier work
LXRα = conditions: human and mouse LXRs; ref Reschly et al. 2008; cited from earlier work
B. lanceolatum LXR = target: T2, B. lanceolatum LXR (Branchiostoma lanceolatum, UniProt A0A8J9ZB24); assay: GAL4-LBD chimeric receptor luciferase transactivation assay in COS-1 cells; assay type: cell-based
T2 sequence (A0A8J9ZB24 168-437): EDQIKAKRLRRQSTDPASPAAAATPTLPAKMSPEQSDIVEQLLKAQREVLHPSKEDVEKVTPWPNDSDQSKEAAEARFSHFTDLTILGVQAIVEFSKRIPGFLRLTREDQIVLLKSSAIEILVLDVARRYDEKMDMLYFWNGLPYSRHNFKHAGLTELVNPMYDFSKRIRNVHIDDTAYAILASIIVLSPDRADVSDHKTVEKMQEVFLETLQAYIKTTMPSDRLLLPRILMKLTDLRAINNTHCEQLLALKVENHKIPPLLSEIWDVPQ
Summary of the method: as §1

L. erinacea LXRα = target: T3, L. erinacea LXRα (Leucoraja erinacea, UniProt A0A1S6EKM1); assay: as above; assay type: cell-based; conditions: all tested concentrations, P < 0.001
T3 sequence (A0A1S6EKM1 181-451): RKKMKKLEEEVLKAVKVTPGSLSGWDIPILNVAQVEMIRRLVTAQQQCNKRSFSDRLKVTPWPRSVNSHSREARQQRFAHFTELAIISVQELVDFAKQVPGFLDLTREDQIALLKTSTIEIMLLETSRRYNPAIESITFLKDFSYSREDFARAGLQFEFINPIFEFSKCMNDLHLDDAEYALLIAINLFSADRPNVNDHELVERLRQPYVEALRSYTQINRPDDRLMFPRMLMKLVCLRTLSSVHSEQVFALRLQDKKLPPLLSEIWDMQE
Summary of the method: as §1

L. erinacea LXRβ = target: T4, L. erinacea LXRβ (Leucoraja erinacea, UniProt A0A1S6EKM5); assay: as above; assay type: cell-based; conditions: all tested concentrations, P < 0.001
T4 sequence (A0A1S6EKM5 2-271): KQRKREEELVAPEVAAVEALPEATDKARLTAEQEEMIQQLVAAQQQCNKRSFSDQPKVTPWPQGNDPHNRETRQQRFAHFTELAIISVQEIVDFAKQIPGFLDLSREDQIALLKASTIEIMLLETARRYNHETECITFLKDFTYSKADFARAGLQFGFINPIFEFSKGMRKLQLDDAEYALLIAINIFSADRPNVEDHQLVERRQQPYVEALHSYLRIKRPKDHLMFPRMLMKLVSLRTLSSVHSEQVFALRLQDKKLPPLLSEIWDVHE
Summary of the method: as §1

For `O=Cc1c2[nH]c3ccccc3c2cc2[nH]c3ccccc3c12` [6-Formylindolo(3,2-b)carbazole], the “activation of tunicate LXR (in words)” value (tunicate LXR) is listed as “strongly activated”.

For `C[C@H](CC[C@@H]1OC1(C)C)[C@H]1CC[C@H]2[C@@H]3CC=C4C[C@@H](O)CC[C@]4(C)[C@H]3CC[C@]12C` [24,25-EC, 24(S),25-epoxycholesterol], the “transcriptional activation of lamprey LXR (in words)” value (L. japonicum LXR) is listed as “strongly induced”, the “activation of LXRβ (in words)” value (LXRβ) is listed as “robustly activated” and the “activation of LXRα (in words)” value (LXRα) is listed as “robustly activated”.

For `CC(C)[C@@H](O)CC[C@@H](C)[C@H]1CC[C@H]2[C@@H]3CC=C4C[C@@H](O)CC[C@]4(C)[C@H]3CC[C@]12C` [24-HC, 24(S)-hydroxycholesterol], the “transcriptional activation of lamprey LXR (in words)” value (L. japonicum LXR) is listed as “strongly induced”, the “activation of LXRβ (in words)” value (LXRβ) is listed as “robustly activated” and the “activation of LXRα (in words)” value (LXRα) is listed as “robustly activated”. For the same compound, the “transcriptional activation of amphioxus LXR (in words)” value (B. lanceolatum LXR) was “residually, but significantly, activated”.

In the case of `C[C@H](CCCC(C)(C)O)[C@H]1CC[C@H]2[C@@H]3CC=C4C[C@@H](O)CC[C@]4(C)[C@H]3CC[C@]12C` [25-HC, 25-hydroxycholesterol], the “transcriptional activation of lamprey LXR (in words)” value (L. japonicum LXR) is listed as “prominent and statistically significant (P < 0.001), yet only at higher concentrations”, the “activation of LXRβ (in words)” value (LXRβ) is listed as “lower transcriptional responses” and the “activation of LXRα (in words)” value (LXRα) is listed as “lower transcriptional responses”.

For `O=S(=O)(c1ccccc1)N(CC(F)(F)F)c1ccc(C(O)(C(F)(F)F)C(F)(F)F)cc1` [T0901317], the “transcriptional activation of lamprey LXR (in words)” value (L. japonicum LXR) was “significant activations”, the “agonistic response, little skate LXRα (in words)” value (L. erinacea LXRα) was “significant activations” and the “agonistic response, little skate LXRβ (in words)” value (L. erinacea LXRβ) was “significant activations”.

For `C[C@@]12CCC[C@H]1[C@@H]1CC[C@H]3C[C@@H](O)CC[C@]3(C)[C@H]1CC2` [androstanol], the “activation of tunicate LXR (in words)” value (tunicate LXR) is listed as “induced”.

For `C[C@]12CC[C@@H](O)C[C@@H]1CC[C@@H]1[C@@H]2CC[C@]2(C)C=CC[C@@H]12` [androstenol], the “activation of tunicate LXR (in words)” value (tunicate LXR) is listed as “induced”.

— article PMC5381633 (Genome Biology and Evolution, 2017)
